Experimental data taken from ChEMBL document CHEMBL1146345, “Synthesis and evaluation of novel 1-(1H-1,2,4-triazol-1-yl)-2-(2,4-difluorophenyl)-3-[(4-substitutedphenyl)-piperazin-1-yl]-propan-2-ols as antifungal agents” (2007).
≈ marks a conversion by molar mass, not a printed value.

Columns and labels:
Assay type in all cases: functional
Nakaseomyces glabratus = assay: Antifungal activity against Torulopsis glabrata by micro-broth dilution method
Outline: (§1)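 NCCLS microbroth dilution: drugs diluted in growth medium, inoculated, then incubated at 35 C. The endpoint was MIC80, the first well with approximately 80% less growth than the drug-free well. Fluconazole and itraconazole were run as positive controls.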

Candida parapsilosis = assay: Antifungal activity against Candida parapsilosis ATCC 22019 by micro-broth dilution method; conditions: Lodderomyces parapsilosis
Outline: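 Candida parapsilosis ATCC22019 was the quality-control strain tested in every assay. Microbroth dilution followed NCCLS methods, with incubation at 35 C in growth medium. MIC80 is the first well with about 80% growth reduction relative to the drug-free control. Fluconazole and itraconazole were the positive controls.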

Cryptococcus neoformans = assay: Antifungal activity against Cryptococcus neoformans after 72 hrs by micro-broth dilution method
Outline: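 Cryptococcus neoformans was tested by NCCLS broth microdilution, with drug diluted in growth medium and incubation at 35 C. MIC was read at 72 h as MIC80, the first well with about 80% growth reduction compared with the drug-free well. Fluconazole and itraconazole were the positive controls.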

Candida albicans = assay: Antifungal activity against Candida albicans after 24 hrs by microbroth dilution method
Outline: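 Broth microdilution following NCCLS methods, with drug dilutions in growth medium. Inoculated plates were incubated at 35 C and read at 24 h. MIC80 is the first well showing roughly 80% less growth than the drug-free well. Fluconazole and itraconazole served as positive controls.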

Pichia kudriavzevii = assay: Antifungal activity against Candida krusei ATCC 6258 by micro-broth dilution method; outline: as §1
Candida tropicalis = assay: Antifungal activity against Candida tropicalis by micro-broth dilution method; outline: as §1

SMILES | MIC80 (Nakaseomyces glabratus) [µg/mL] | MIC80 (Candida parapsilosis) [µg/mL] | MIC80 (Cryptococcus neoformans) [µg/mL] | MIC80 (Candida albicans) [µg/mL] | MIC80 (Pichia kudriavzevii) [µg/mL] | MIC80 (Candida tropicalis) [µg/mL]
O=[N+]([O-])c1ccc(/C=N/c2ccc(N3CCN(CC(O)(Cn4cncn4)c4ccc(F)cc4F)CC3)cc2)cc1 (stereo not drawn) | 8 (≈ 14.6 µM) | 4 (≈ 7.31 µM) | > 64 | > 64 | 4 (≈ 7.31 µM) | > 64
O=[N+]([O-])c1cccc(/C=N/c2ccc(N3CCN(CC(O)(Cn4cncn4)c4ccc(F)cc4F)CC3)cc2)c1 (stereo not drawn) | 4 (≈ 7.31 µM) | 4 (≈ 7.31 µM) | 16 (≈ 29.2 µM) | 64 (≈ 117 µM) | 8 (≈ 14.6 µM) | > 64
OC(CN1CCN(c2ccc(/N=C/c3ccc(Cl)c(Cl)c3)cc2)CC1)(Cn1cncn1)c1ccc(F)cc1F (stereo not drawn) | > 64 | 8 (≈ 14 µM) | > 64 | 1 (≈ 1.75 µM) | 16 (≈ 28 µM) | > 64
Cc1ccc(/C=N/c2ccc(N3CCN(CC(O)(Cn4cncn4)c4ccc(F)cc4F)CC3)cc2)cc1 (stereo not drawn) | 16 (≈ 31 µM) | 2 (≈ 3.87 µM) | > 64 | 1 (≈ 1.94 µM) | 4 (≈ 7.74 µM) | > 64
Oc1ccc(/C=N/c2ccc(N3CCN(CC(O)(Cn4cncn4)c4ccc(F)cc4F)CC3)cc2)cc1 (stereo not drawn) | 8 (≈ 15.4 µM) | 1 (≈ 1.93 µM) | 4 (≈ 7.71 µM) | 32 (≈ 61.7 µM) | 4 (≈ 7.71 µM) | > 64
COc1cccc(/C=N/c2ccc(N3CCN(CC(O)(Cn4cncn4)c4ccc(F)cc4F)CC3)cc2)c1O (stereo not drawn) | 16 (≈ 29.2 µM) | 4 (≈ 7.29 µM) | 64 (≈ 117 µM) | > 64 | 16 (≈ 29.2 µM) | > 64
OC(CN1CCN(c2ccc(/N=C/c3ccc(Cl)cc3)cc2)CC1)(Cn1cncn1)c1ccc(F)cc1F (stereo not drawn) | > 64 | 1 (≈ 1.86 µM) | 32 (≈ 59.6 µM) | 0.5 (≈ 0.931 µM) | 4 (≈ 7.45 µM) | > 64
OC(CN1CCN(c2ccc(/N=C/c3ccc(Br)cc3)cc2)CC1)(Cn1cncn1)c1ccc(F)cc1F (stereo not drawn) | > 64 | 2 (≈ 3.44 µM) | 32 (≈ 55 µM) | 64 (≈ 110 µM) | 8 (≈ 13.8 µM) | > 64
OC(CN1CCN(c2ccc(/N=C/c3ccc4c(c3)OCO4)cc2)CC1)(Cn1cncn1)c1ccc(F)cc1F (stereo not drawn) | 16 (≈ 29.3 µM) | 2 (≈ 3.66 µM) | 32 (≈ 58.5 µM) | 16 (≈ 29.3 µM) | 4 (≈ 7.32 µM) | > 64
OC(CN1CCN(c2ccc(/N=C/c3ccc(F)cc3)cc2F)CC1)(Cn1cncn1)c1ccc(F)cc1F (stereo not drawn) | 8 (≈ 14.9 µM) | 32 (≈ 59.4 µM) | 8 (≈ 14.9 µM) | 4 (≈ 7.43 µM) | 8 (≈ 14.9 µM) | > 64
OC(CN1CCN(c2ccc(/N=C/c3ccc(Cl)cc3)cc2F)CC1)(Cn1cncn1)c1ccc(F)cc1F (stereo not drawn) | 32 (≈ 57.7 µM) | 16 (≈ 28.8 µM) | 32 (≈ 57.7 µM) | 16 (≈ 28.8 µM) | 16 (≈ 28.8 µM) | > 64
OC(CN1CCN(c2ccc(/N=C/c3ccc(Br)cc3)cc2F)CC1)(Cn1cncn1)c1ccc(F)cc1F (stereo not drawn) | 16 (≈ 26.7 µM) | 8 (≈ 13.3 µM) | 32 (≈ 53.4 µM) | 32 (≈ 53.4 µM) | 8 (≈ 13.3 µM) | > 64
Cc1ccc(/C=N/c2ccc(N3CCN(CC(O)(Cn4cncn4)c4ccc(F)cc4F)CC3)c(F)c2)cc1 (stereo not drawn) | 16 (≈ 29.9 µM) | 32 (≈ 59.9 µM) | 8 (≈ 15 µM) | 16 (≈ 29.9 µM) | 16 (≈ 29.9 µM) | > 64
OC(CN1CCN(c2ccc(/N=C/c3ccc(OCc4cccc(Cl)c4)cc3)cc2)CC1)(Cn1cncn1)c1ccc(F)cc1F (stereo not drawn) | 2 (≈ 3.11 µM) | 16 (≈ 24.9 µM) | 64 (≈ 99.5 µM) | > 64 | 32 (≈ 49.8 µM) | > 64
OC(CN1CCN(c2ccc(/N=C/c3ccc(OCc4ccccc4)cc3)cc2)CC1)(Cn1cncn1)c1ccc(F)cc1F (stereo not drawn) | 32 (≈ 52.6 µM) | > 64 | 16 (≈ 26.3 µM) | 64 (≈ 105 µM) | 8 (≈ 13.1 µM) | > 64
OC(CN1CCN(c2ccc(/N=C/c3ccc(Cl)cc3Cl)cc2)CC1)(Cn1cncn1)c1ccc(F)cc1F (stereo not drawn) | 8 (≈ 14 µM) | 8 (≈ 14 µM) | 64 (≈ 112 µM) | > 64 | 8 (≈ 14 µM) | > 64
OC(CN1CCN(c2ccc(/N=C/c3ccc(F)cc3)cc2)CC1)(Cn1cncn1)c1ccc(F)cc1F (stereo not drawn) | > 64 | 2 (≈ 3.84 µM) | 4 (≈ 7.68 µM) | 64 (≈ 123 µM) | 16 (≈ 30.7 µM) | > 64
OC(Cn1cncn1)(Cn1cncn1)c1ccc(F)cc1F [FLUCONAZOLE] | 8 (≈ 26.1 µM) | 4 (≈ 13.1 µM) | 32 (≈ 104 µM) | 1 (≈ 3.27 µM) | 8 (≈ 26.1 µM) | 64 (≈ 209 µM)
